What is called Ki is a measure of affinity in units of concentration, obtained from inhibition or displacement. High values mean lower affinity, low ones higher affinity.

From ChEMBL document CHEMBL1133743, “CCK peptides with combined features of hexa- and tetrapeptide CCK-A agonists” (J Med Chem, 2000) come the findings set out here.

*1 amine or outer side, *2 acyl side, *3 side chain or, on linkers, in order; H or OH if unused. Where a SMILES comes first, the peptide text is derived from it. Side-chain parts run from the residue outwards. [ ]: non-standard residue; d: D form. The star is where a group is joined. NMeF = CN[C@@H](Cc1ccccc1)C(=O)O; NMeD = CN[C@@H](CC(=O)O)C(=O)O; NH(2-Me-phenyl) = Cc1ccccc1N*; X3 = O=C(/C=C/c1ccc(O)cc1)*; Nle = CCCC[C@H](N)C(=O)O; X1 = O=C(Cc1ccc(O)cc1)*; Boc = CC(C)(C)OC(=O)*; CO = O=C([*:1])[*:2]

Assay [1] deals with T1, Cholecystokinin receptor type A (Rattus norvegicus, UniProt P30551).
T1 sequence (P30551 whole entry): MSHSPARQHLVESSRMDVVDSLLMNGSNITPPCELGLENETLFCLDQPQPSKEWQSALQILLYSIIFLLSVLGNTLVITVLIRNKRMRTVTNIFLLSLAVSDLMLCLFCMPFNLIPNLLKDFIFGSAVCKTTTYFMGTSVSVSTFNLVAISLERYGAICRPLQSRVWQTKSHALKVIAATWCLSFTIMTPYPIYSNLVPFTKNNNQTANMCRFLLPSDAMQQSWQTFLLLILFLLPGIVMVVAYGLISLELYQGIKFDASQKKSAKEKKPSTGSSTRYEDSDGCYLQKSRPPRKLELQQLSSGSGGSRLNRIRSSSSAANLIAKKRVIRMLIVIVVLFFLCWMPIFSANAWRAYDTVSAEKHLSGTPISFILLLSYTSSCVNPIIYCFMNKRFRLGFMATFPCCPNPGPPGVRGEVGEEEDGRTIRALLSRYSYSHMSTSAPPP
Put plainly: Inhibition of [125I]BH-CCK-8 binding to Cholecystokinin type A receptor of rat pancreatic tissue. Summed up:
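Sprague–Dawley rat pancreas homogenized in 50 mM Tris pH 8.0 at 4 °C; washed membranes in 5 mM Tris (pH 7.4) with 5 mM MgCl2, 5 mM DTT, 2 mg/mL BSA, 0.14 mg/mL bacitracin.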

Assay [2] deals with T2, Gastrin/cholecystokinin type B receptor (Rattus norvegicus, UniProt P30553).
T2 sequence (P30553 whole entry): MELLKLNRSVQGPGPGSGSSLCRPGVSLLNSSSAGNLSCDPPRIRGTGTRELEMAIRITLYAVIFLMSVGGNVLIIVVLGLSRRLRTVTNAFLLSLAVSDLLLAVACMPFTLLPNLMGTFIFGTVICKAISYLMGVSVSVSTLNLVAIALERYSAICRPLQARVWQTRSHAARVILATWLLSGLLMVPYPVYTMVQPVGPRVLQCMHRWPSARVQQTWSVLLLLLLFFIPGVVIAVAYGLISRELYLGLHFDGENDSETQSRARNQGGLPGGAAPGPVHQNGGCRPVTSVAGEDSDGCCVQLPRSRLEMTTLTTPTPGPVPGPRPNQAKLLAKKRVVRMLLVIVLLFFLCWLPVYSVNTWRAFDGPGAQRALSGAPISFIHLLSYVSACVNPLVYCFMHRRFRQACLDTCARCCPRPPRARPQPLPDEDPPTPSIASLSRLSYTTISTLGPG
Put plainly: Binding affinity towards Cholecystokinin type B receptor in rat cortex synaptosomes using [125I]BH-CCK-8 as radioligand. The format is subcellular, Brain.

The test system of assay [3] is Rattus norvegicus. Briefly: Ability of intraperitoneally administered compound, to inhibit food intake was measured 0.5 hr after feeding the rats. The format is functional. As to conditions: ip. Summed up: (§1)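 Male Sprague–Dawley rats (300–400 g), individually caged, 12 h light/dark cycle, trained ≥14 days to eat powdered chow during first 3 h of dark. Peptide or saline given ip in 0.5 mL 0.9% saline (pH 7.0–8.0) 10 min before food; cumulative intake read at 0.5 and 3 h in same experiment. Five doses, 10 rats/dose; ED50 by logistic fit.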

Assay [4] concerns Rattus norvegicus. Briefly: Ability of intraperitoneally administered compound, to inhibit food intake was measured 3 hr after feeding the rats. As to conditions: ip. The format is functional. An outline of the steps:
as §1

With `Cc1ccccc1NC(=O)NCCCC[C@H](NC(=O)[C@H](Cc1c[nH]c2ccccc12)NC(=O)OC(C)(C)C)C(=O)N[C@H](CC(=O)O)C(=O)N(C)[C@@H](Cc1ccccc1)C(N)=O`, the affinity in assay [1] corresponds to a Ki of 0.53 nM.

In the case of `CSCC[C@H](NC(=O)Cc1ccc(OS(=O)(=O)O)cc1)C(=O)NCC(=O)N[C@@H](Cc1c[nH]c2ccccc12)C(=O)N[C@@H](CCSC)C(=O)N[C@@H](CC(=O)O)C(=O)N(C)[C@@H](Cc1ccccc1)C(N)=O`, the Ki in assay [1] was 0.98 nM; in assay [2] it was 84 nM.

For the compound `Cc1ccccc1NC(=O)NCCCC[C@H](NC(=O)[C@H](Cc1c[nH]c2ccccc12)NC(=O)OC(C)(C)C)C(=O)N[C@@H](CC(=O)O)C(=O)N(C)[C@@H](Cc1ccccc1)C(N)=O`, in assay [1], the affinity corresponds to a Ki of 0.3 nM. Besides, the ED50 was determined as 0.9 µg/kg in the assay with Rattus norvegicus [3] and 3.2 µg/kg with Rattus norvegicus [4].

`Cc1ccccc1NC(=O)NCCCC[C@H](NC(=O)[C@H](Cc1c[nH]c2ccccc12)NC(=O)OC(C)(C)C)C(=O)N[C@@H](CC(=O)O)C(=O)N[C@@H](Cc1ccccc1)C(N)=O` (Boc-WK([CO-NH(2-Me-phenyl)])DF-NH2) returned a Ki in assay [1] of 8.1 nM.

In the case of `CCCC[C@H](NC(=O)Cc1ccc(O)cc1)C(=O)NCC(=O)N[C@@H](Cc1c[nH]c2ccccc12)C(=O)N[C@@H](CCCCNC(=O)/C=C/c1ccc(O)cc1)C(=O)N[C@@H](CC(=O)O)C(=O)N(C)[C@@H](Cc1ccccc1)C(N)=O` (X1-[Nle]GWK(X3)D[NMeF]-NH2), the Ki in assay [1] stood at 3.4 nM; in assay [2], 36 nM.

The compound `CCCC[C@H](NC(=O)Cc1ccc(O)cc1)C(=O)NCC(=O)N[C@@H](Cc1c[nH]c2ccccc12)C(=O)N[C@@H](CCCC)C(=O)N[C@@H](CC(=O)O)C(=O)N(C)[C@@H](Cc1ccccc1)C(N)=O` (X1-[Nle]GW[Nle]D[NMeF]-NH2) returned a Ki in assay [1] of 51 nM.

Take `CCCC[C@H](NC(=O)Cc1ccc(O)cc1)C(=O)NCC(=O)N[C@@H](Cc1c[nH]c2ccccc12)C(=O)N[C@@H](CCCC)C(=O)N(C)[C@@H](CC(=O)O)C(=O)N[C@@H](Cc1ccccc1)C(N)=O` (X1-[Nle]GW[Nle][NMeD]F-NH2): the inhibition constant (Ki) in assay [1] was determined as 4.2 nM; in assay [2], 960 nM. The ED50 in the assay with Rattus norvegicus [3] was 3.8 µg/kg; in the assay on Rattus norvegicus [4], 13 µg/kg.
